Data set [1] deals with T1, Aldo-keto reductase family 1 member B1 (Homo sapiens, UniProt P15121). In words: Inhibition of human recombinant AKR1B1 expressed in Escherichia coli BL21(DE3)pLysS using L-idose as substrate by NADPH oxidation based absorbance analysis.
The target of data set [2] is T2, Tyrosine-protein phosphatase non-receptor type 1 (Homo sapiens) (UniProt P18031).
T2 sequence (whole entry): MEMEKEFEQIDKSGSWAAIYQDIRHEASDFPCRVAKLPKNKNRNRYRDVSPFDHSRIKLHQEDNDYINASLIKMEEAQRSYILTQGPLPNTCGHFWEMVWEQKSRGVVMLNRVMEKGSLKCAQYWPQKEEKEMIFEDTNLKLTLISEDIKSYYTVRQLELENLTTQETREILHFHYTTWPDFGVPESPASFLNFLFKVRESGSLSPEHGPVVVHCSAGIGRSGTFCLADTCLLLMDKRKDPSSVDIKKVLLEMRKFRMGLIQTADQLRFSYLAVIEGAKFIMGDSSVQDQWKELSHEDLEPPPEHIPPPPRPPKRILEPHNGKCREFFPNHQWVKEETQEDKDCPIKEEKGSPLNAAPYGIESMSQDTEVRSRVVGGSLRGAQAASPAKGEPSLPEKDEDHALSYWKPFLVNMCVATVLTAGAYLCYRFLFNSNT
The experiment in a line: Inhibition of N-terminal polyHis-tagged human PTP1B1 (1 to 303 residues) expressed in Escherichia coli BL21(DE3)pLysS assessed as enzyme residual activity using pNPP as substrate at 5 uM by spectrophotometric analysis. In short, it runs like this:
(§1)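 His-tagged human PTP1B (1–303) from E. coli BL21(DE3)pLysS, assayed in 0.075 M β,β-dimethylglutarate pH 7.0 with 1 mM EDTA, 0.1 mM DTT and pNPP. Reaction stopped with 0.1 M KOH; p-nitrophenol read at 400 nm. IC50 from 15–16 inhibitor concentrations in triplicate, normalized to control, fitted by nonlinear regression. Single-point residual activity at 5 µM.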

Data set [3] has as its target T3, Tyrosine-protein phosphatase non-receptor type 1 (Homo sapiens, UniProt P18031).
T3 sequence (P18031 whole entry): T2 sequence (whole entry)
In words: Inhibition of N-terminal polyHis-tagged human PTP1B1 (1 to 303 residues) expressed in Escherichia coli BL21(DE3)pLysS using pNPP as substrate by spectrophotometric analysis. An outline of the steps:
as §1

Data set [4] addresses T4, Tyrosine-protein phosphatase non-receptor type 2 (Homo sapiens, UniProt P17706).
T4 sequence (P17706 whole entry): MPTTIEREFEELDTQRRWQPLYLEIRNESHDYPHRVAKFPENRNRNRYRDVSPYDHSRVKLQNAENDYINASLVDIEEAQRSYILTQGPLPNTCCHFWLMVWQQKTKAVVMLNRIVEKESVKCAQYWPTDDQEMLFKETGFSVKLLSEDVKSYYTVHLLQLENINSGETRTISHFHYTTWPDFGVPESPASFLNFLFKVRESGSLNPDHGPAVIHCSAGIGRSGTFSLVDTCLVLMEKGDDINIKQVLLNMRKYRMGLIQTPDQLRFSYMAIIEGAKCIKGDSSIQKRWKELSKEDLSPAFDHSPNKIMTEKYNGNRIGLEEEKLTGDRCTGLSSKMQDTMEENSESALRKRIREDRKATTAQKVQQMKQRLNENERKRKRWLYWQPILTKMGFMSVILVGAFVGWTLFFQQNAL
In words: Inhibition of N-terminal polyHis-tagged human recombinant TC-PTPb (1 to 415 residues) expressed in Escherichia coli BL21(DE3)pLysS.

For a further data set, the species on record is Homo sapiens. In words: Selectivity index, ratio of IC50 for inhibition of N-terminal polyHis-tagged human recombinant TC-PTPb (1 to 415 residues) expressed in Escherichia coli BL21(DE3)pLysS to IC50 for inhibition of N-terminal polyHis-tagged human PTP1B1 (1 to 303 residues) expressed in Escherichia coli BL21(DE3)pLysS.
Data set [5] has as its target T2, Tyrosine-protein phosphatase non-receptor type 1 (Homo sapiens). The experiment in a line: Reversible inhibition of N-terminal polyHis-tagged human PTP1B1 (1 to 303 residues) expressed in Escherichia coli BL21(DE3)pLysS using pNPP as substrate pretreated with enzyme for 60 mins followed by 400-fold dilution with buffer containing substrate and measured after 15 mins by spectrophotometric analysis. The settings on record: time 75.0 min. An outline of the steps:
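PTP1B incubated 60 min at 37 °C with saturating inhibitor, then diluted 400-fold into assay buffer containing 2.5 mM pNPP. Stopped after 15 min with 0.2 M KOH; absorbance read at 400 nm. Normalized to enzyme diluted with DMSO; mean ± SEM (n = 3).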

For data set [6], the target named is T1, Aldo-keto reductase family 1 member B1. The experiment in a line: Reversible inhibition of human recombinant AKR1B1 expressed in Escherichia coli BL21(DE3)pLysS assessed as recovery of enzyme activity using L-idose as substrate measured after extensive dialysis by NADPH oxidation based absorbance analysis. Further details: scale not given: the % may be the effect or the level left.

The target of data set [7] is T3, Tyrosine-protein phosphatase non-receptor type 1. The experiment in a line: Non-competitive inhibition of N-terminal polyHis-tagged human PTP1B1 (1 to 303 residues) expressed in Escherichia coli BL21(DE3)pLysS assessed as apparent dissociation constant for EI complex using pNPP as substrate by Lineweaver-Burk plot analysis. In short, it runs like this:
(§2)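 PTP1B initial pNPP hydrolysis rates measured at seven pNPP concentrations (0.5–25 mM) and at least three inhibitor concentrations, in triplicate. Data fitted to Michaelis–Menten; KM and Vmax dependence on inhibitor analysed by Lineweaver–Burk plots.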

Data set [8] has the same target. In words: Non-competitive inhibition of N-terminal polyHis-tagged human PTP1B1 (1 to 303 residues) expressed in Escherichia coli BL21(DE3)pLysS assessed as apparent dissociation constant for ESI complex using pNPP as substrate by Lineweaver-Burk plot analysis. In short, it runs like this:
as §2

The target in data set [9] is T1, Aldo-keto reductase family 1 member B1. The experiment in a line: Mixed non-competitive inhibition of human recombinant AKR1B1 expressed in Escherichia coli BL21(DE3)pLysS assessed as apparent dissociation constant for EI complex using L-idose as substrate by secondary plot analysis. An outline of the steps:
(§3)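 AKR1B1 rates measured at varied L-idose concentrations with and without several inhibitor concentrations, then Lineweaver–Burk analysis. […] Tight binders fitted with the Morrison equation, KM for L-idose taken as 3.8 mM. At least three independent experiments.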

Data set [10] shares this target. In words: Mixed non-competitive inhibition of human recombinant AKR1B1 expressed in Escherichia coli BL21(DE3)pLysS assessed as apparent dissociation constant for ESI complex using L-idose as substrate by secondary plot analysis. In short, it runs like this: as §3
The target is the same in data set [11]. In words: Ratio of Ki for human recombinant AKR1B1 expressed in Escherichia coli BL21(DE3)pLysS assessed as apparent dissociation constant for EI complex to Ki for human recombinant AKR1B1 expressed in Escherichia coli BL21(DE3)pLysS assessed as apparent dissociation constant for ESI complex. In short, it runs like this:
as §3

In another data set the test system is C2C12. The experiment in a line: Cytotoxicity against mouse C2C12 cells assessed as reduction in cell viability at 20 uM incubated for 24 hrs by MTT assay. Format: toxicity, cell-based. The settings on record: c2c12, 24 h. An outline of the steps: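 C2C12 myoblasts were differentiated for 96 h in DMEM with 2% horse serum, then held 24 h in complete medium with 20 µM compound, DMSO vehicle as control. MTT 0.5 mg/mL was added, cells lysed in DMSO, absorbance read, and values normalized to vehicle. Quadruplicate, mean ± SD (n = 4).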

The target in data set [12] is T5, Tyrosine-protein phosphatase non-receptor type 1 (Mus musculus) (UniProt P35821).
T5 sequence (whole entry): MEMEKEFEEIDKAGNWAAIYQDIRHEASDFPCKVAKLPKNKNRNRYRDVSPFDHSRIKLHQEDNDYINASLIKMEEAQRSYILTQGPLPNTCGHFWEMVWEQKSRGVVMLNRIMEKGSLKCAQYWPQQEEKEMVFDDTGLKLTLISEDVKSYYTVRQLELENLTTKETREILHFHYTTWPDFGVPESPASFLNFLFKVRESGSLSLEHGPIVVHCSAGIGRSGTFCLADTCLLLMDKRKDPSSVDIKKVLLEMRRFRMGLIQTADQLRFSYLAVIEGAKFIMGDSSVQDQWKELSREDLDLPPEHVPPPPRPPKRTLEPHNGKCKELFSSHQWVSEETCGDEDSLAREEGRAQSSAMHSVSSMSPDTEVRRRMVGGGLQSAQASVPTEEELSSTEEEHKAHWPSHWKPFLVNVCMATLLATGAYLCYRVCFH
In words: Inhibition of PTP1B in mouse C2C12 cells assessed as increase in Akt phosphorylation by measuring increase in ratio of pAkt to Akt at 20 uM treated for 15 mins by western blot analysis. The class given is cell-based. An outline of the steps:
(§4)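 C2C12 cells starved 24 h, then given 10 nM insulin, 20 µM compound, or both, for 15 min. Washed in cold PBS, lysed in 1X Laemmli buffer, run on SDS-PAGE, blotted to PVDF. Probed with antibodies to phospho-Akt and total Akt, with actin as loading control. Bands quantified; triplicate, mean ± SD (n = 3).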
A general note: Immunoblotting shows a protein as a band on a membrane.

The target in data set [13] is T5, Tyrosine-protein phosphatase non-receptor type 1 (Mus musculus). The experiment in a line: Inhibition of PTP1B in mouse C2C12 cells assessed as potentiation of insulin-induced Akt phosphorylation by measuring increase in ratio of pAkt to Akt at 20 uM treated for 15 mins in presence of insulin by western blot analysis. Format: cell-based. An outline of the steps:
as §4

Data set [14] has as its target T3, Tyrosine-protein phosphatase non-receptor type 1. The experiment in a line: Mixed non-competitive inhibition of N-terminal polyHis-tagged human PTP1B1 (1 to 303 residues) expressed in Escherichia coli BL21(DE3)pLysS assessed as apparent dissociation constant for EI complex using pNPP as substrate by Lineweaver-Burk plot analysis. In short, it runs like this:
as §2

For data set [15] the target is unchanged. In words: Mixed non-competitive inhibition of N-terminal polyHis-tagged human PTP1B1 (1 to 303 residues) expressed in Escherichia coli BL21(DE3)pLysS assessed as apparent dissociation constant for ESI complex using pNPP as substrate by Lineweaver-Burk plot analysis. In short, it runs like this:
as §2

The IC50 is the point on the concentration scale where inhibition reaches its midpoint.

Structures are written as SMILES. Calls of active or inactive are those of the source. The calls are words filed in the database; no cut-off is given here.

In the case of `O=C(O)CCN1C(=O)/C(=C/c2ccc(OCCCOc3ccccc3)cc2)SC1=S`, the concentration for half-maximal inhibition (IC50) in data set [1] came out at 3900 nM. The Activity in data set [2] turned out to be 74.4%.
Turning to `O=C(O)CCN1C(=O)/C(=C/c2ccc(OCCCc3ccccc3)cc2)SC1=S`, in data set [1], the half-maximal inhibitory concentration (IC50) is 38200 nM. Moreover, the Activity in data set [2] was found to be 99.8%.
With `O=C(O)CN1C(=O)/C(=C/c2ccc(OCCCCc3ccccc3)cc2)SC1=S`, the IC50 is 330 nM in data set [1], 4000 nM in data set [3] and 193000 nM in data set [4]. Besides, the Ratio IC50 in the data set listed under Homo sapiens was found to be 48. Also, in data set [5], the inhibition result is “Active”. The Activity in data set [6] is above 90%; in the data set on C2C12, “Non-Toxic”. Moreover, the Ki turned out to be 12100 nM in data set [7], 17500 nM in [8], 1300 nM in data set [9] and 410 nM in data set [10]. Also, in [11], the Ratio Ki turned out to be 2. Also, the inhibition result in data set [12] and in data set [13] was “inactive” each time.
Take `O=C(O)CCN1C(=O)/C(=C/c2cccc(OCCCc3ccccc3)c2)SC1=S`: in data set [1], the IC50 is 1200 nM. Moreover, the Activity in data set [2] amounted to 67.6%.
For `O=C(O)CCN1C(=O)/C(=C/c2cccc(OCCCOc3ccccc3)c2)SC1=S` the same measures were 2100 nM and 77%.
For the molecule `O=C(O)CN1C(=O)/C(=C/c2cccc(OCCCOc3ccccc3)c2)SC1=S`, in data set [1], the IC50 amounted to 80 nM. The Activity in data set [2] came to 100%.
Turning to `O=C(O)CCN1C(=O)/C(=C/c2ccc(OCCCCc3ccccc3)cc2)SC1=S`, the IC50 in data set [1] came to 60700 nM; in data set [3] it was 2900 nM; in [4], 9100 nM. Besides, the inhibition result in [5], in [12] and in [13] was “Active” in each case. Further, the Ki in data set [14] turned out to be 600 nM; in data set [15] it was 2400 nM. Besides, the Activity entry in the data set with C2C12 is “Non-Toxic”.
Consider `O=C(O)CN1C(=O)/C(=C/c2ccc(OCCCc3ccccc3)cc2)SC1=S`, for which the IC50 in data set [1] stood at 260 nM. For the same molecule, in data set [2], the Activity turned out to be 79%.
As for `O=C(O)CN1C(=O)/C(=C/c2cccc(OCCCc3ccccc3)c2)SC1=S`, the 50% inhibitory concentration (IC50) in [1] was 50 nM. The Activity in data set [2] was determined as 81%.
Take `O=C(O)CN1C(=O)/C(=C/c2ccc(OCCCOc3ccccc3)cc2)SC1=S`: the IC50 in data set [1] is 220 nM. In addition, the Activity in data set [2] was found to be 87.6%.

The values above are taken from ChEMBL document CHEMBL5360543, “Designed multiple ligands for the treatment of type 2 diabetes mellitus and its complications: Discovery of (5-arylidene-4-oxo-2-thioxothiazolidin-3-yl)alkanoic acids active as novel dual-targeted PTP1B/AKR1B1 inhibitors” (Eur J Med Chem, 2023).
